Source: ChEMBL document CHEMBL2396616, “Development and characterization of a promising fluorine-18 labelled radiopharmaceutical for in vivo imaging of fatty acid amide hydrolase” (Bioorg Med Chem, 2013)
pIC50: −log10 of the molar value.

Legend:
[1] = target: T1, Fatty-acid amide hydrolase 1 (Rattus norvegicus, UniProt P97612); assay: Inhibition of FAAH in rat brain homogenates using [3H]anandamide as substrate preincubated for 60 mins by liquid scintillation spectroscopy
T1 sequence (P97612 whole entry): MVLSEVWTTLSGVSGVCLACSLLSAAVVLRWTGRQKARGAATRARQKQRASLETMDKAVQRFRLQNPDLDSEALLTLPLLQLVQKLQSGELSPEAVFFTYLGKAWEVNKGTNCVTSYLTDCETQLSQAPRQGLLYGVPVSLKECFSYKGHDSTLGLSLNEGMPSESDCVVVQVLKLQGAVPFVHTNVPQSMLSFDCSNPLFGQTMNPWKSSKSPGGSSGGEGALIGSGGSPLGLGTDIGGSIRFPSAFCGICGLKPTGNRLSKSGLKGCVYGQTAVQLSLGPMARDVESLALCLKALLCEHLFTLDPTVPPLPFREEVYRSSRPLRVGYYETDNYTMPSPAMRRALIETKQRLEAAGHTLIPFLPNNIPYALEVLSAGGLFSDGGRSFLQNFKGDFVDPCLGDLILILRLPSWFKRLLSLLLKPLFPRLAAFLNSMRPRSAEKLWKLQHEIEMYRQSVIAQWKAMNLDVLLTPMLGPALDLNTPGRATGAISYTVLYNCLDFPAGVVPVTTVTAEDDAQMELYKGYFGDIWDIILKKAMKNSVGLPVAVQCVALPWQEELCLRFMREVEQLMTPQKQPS

Brain [2] = assay: Biodistribution in rat brain at < 1 nmol/kg, iv after 2 to 40 mins by gamma counting in presence of FAAH inhibitor PF-04457845; type: ADME, organism-based; conditions: in vivo
Method in brief: (§1)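 [18F]radiotracer, 3–4 MBq (0.2–1 nmol/kg), given by tail vein in 0.3 mL 10% ethanol/citrate buffer pH 6 to restrained conscious rats. Decapitation at set times. Regions excised, blotted, weighed. Gamma counting decay-corrected to injection against injected-dose standards. Reported as SUV (%ID/g […] body weight kg), mean ± SD, n=4/group. Blocked groups vs vehicle by Student's t test.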

Plasma [3] = assay: Drug metabolism in rat plasma after 10 mins; type: ADME, cell-free
Method in brief: (§2)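 Rats given radiotracer iv, killed at 10 min. Trunk blood taken into heparin, plasma separated and acidified with 10% v/v acetic acid. Plasma and brain homogenate extracts analysed directly by reverse-phase radio-HPLC for parent vs metabolites.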

[4] = Drug metabolism in human plasma after 30 mins; type: ADME, cell-free; conditions: read-out: Drug metabolism
Method in brief: (§3)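 Radiotracer incubated in vitro in rat or human plasma for 30 min at ambient temperature. Decomposition assessed by radio-HPLC.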

Cortex [5] = assay: Drug uptake in Sprague-Dawley rat cortex at 0.7 to 0.8 nmol/kg, iv after 40 mins by autoradiography analysis; type: ADME, organism-based; conditions: in vivo
Method in brief: (§4)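 Male Sprague-Dawley rats (310–330 g) got 45–55 MBq radiotracer (0.7–0.8 nmol/kg) by tail vein. Pretreated 40 min earlier with vehicle (5% Tween80/saline) or PF-04457845 0.5 mg/kg ip. Killed 40 min post-injection. Brains frozen, cut into 20-μm coronal sections at −20°C, dried, exposed to film for 6 days.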

Hippocampus [6] = assay: Drug uptake in Sprague-Dawley rat hippocampus at 0.7 to 0.8 nmol/kg, iv after 40 mins by autoradiography analysis in presence of FAAH inhibitor PF-04457845; type: ADME, organism-based; conditions: in vivo; method in brief: as §4
Cortex [7] = assay: Biodistribution in rat brain cortex at < 1 nmol/kg, iv after 40 mins by gamma counting; type: ADME, organism-based; conditions: in vivo; method in brief: as §1
[8] = Drug metabolism in rat brain after 10 mins; type: ADME, tissue-based; conditions: read-out: Drug metabolism; method in brief: as §2
[9] = Drug uptake in Sprague-Dawley rat thalamic nuclei at 0.7 to 0.8 nmol/kg, iv after 40 mins by autoradiography analysis; type: ADME, organism-based; conditions: in vivo; method in brief: as §4
Hypothalamus [10] = assay: Biodistribution in rat brain hypothalamus at < 1 nmol/kg, iv after 40 mins by gamma counting; type: ADME, organism-based; conditions: in vivo; method in brief: as §1
[11] = Irreversible biodistribution in iv dosed rat brain parenchyma after 10 mins by gamma counting; type: ADME, organism-based; conditions: in vivo
Method in brief: (§5)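 After tail-vein radiotracer, rats (n=4–6/group) killed at 2, 10 or 40 min. Whole brain rinsed in saline and homogenised in cold 80% acetonitrile/0.01% aq HCl. Centrifuged and extracted three times in total. Pooled supernatant (unbound) and pellet (bound) counted separately. […] Mean ± SD.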

[12] = Drug uptake in Sprague-Dawley rat amygdaloid nuclei at 0.7 to 0.8 nmol/kg, iv after 40 mins by autoradiography analysis; type: ADME, organism-based; conditions: in vivo; method in brief: as §4
[13] = Irreversible biodistribution in iv dosed rat brain parenchyma after 2 to 40 mins by gamma counting in presence of FAAH inhibitor URB597; type: ADME, organism-based; conditions: in vivo; method in brief: as §5
Brain [14] = assay: Biodistribution in rat brain at < 1 nmol/kg, iv after 2 to 40 mins by gamma counting in presence of FAAH inhibitor URB597; type: ADME, organism-based; conditions: in vivo; method in brief: as §1
[15] = Drug uptake in Sprague-Dawley rat cerebellar cortex at 0.7 to 0.8 nmol/kg, iv after 40 mins by autoradiography analysis in presence of FAAH inhibitor PF-04457845; type: ADME, organism-based; conditions: in vivo; method in brief: as §4
Cortex [16] = assay: Drug uptake in Sprague-Dawley rat cerebellar cortex at 0.7 to 0.8 nmol/kg, iv after 40 mins by autoradiography analysis; type: ADME, organism-based; conditions: in vivo; method in brief: as §4
[17] = Irreversible biodistribution in iv dosed rat brain parenchyma after 2 mins by gamma counting; type: ADME, organism-based; conditions: in vivo; method in brief: as §5
[18] = Irreversible biodistribution in iv dosed rat brain parenchyma after 40 mins by gamma counting; type: ADME, organism-based; conditions: in vivo; method in brief: as §5
Cortex [19] = assay: Biodistribution in rat brain cortex at < 1 nmol/kg, iv after 2 mins by gamma counting; type: ADME, organism-based; conditions: in vivo; method in brief: as §1
[20] = Drug uptake in Sprague-Dawley rat amygdaloid nuclei at 0.7 to 0.8 nmol/kg, iv after 40 mins by autoradiography analysis in presence of FAAH inhibitor PF-04457845; type: ADME, organism-based; conditions: in vivo; method in brief: as §4
[21] = Drug uptake in Sprague-Dawley rat thalamic nuclei at 0.7 to 0.8 nmol/kg, iv after 40 mins by autoradiography analysis in presence of FAAH inhibitor PF-04457845; type: ADME, organism-based; conditions: in vivo; method in brief: as §4
Cortex [22] = assay: Drug uptake in Sprague-Dawley rat cortex at 0.7 to 0.8 nmol/kg, iv after 40 mins by autoradiography analysis in presence of FAAH inhibitor PF-04457845; type: ADME, organism-based; conditions: in vivo; method in brief: as §4
Plasma [23] = assay: Drug metabolism in rat plasma after 30 mins; type: ADME, cell-free; conditions: 0.5 h; method in brief: as §3
Hypothalamus [24] = assay: Biodistribution in rat brain hypothalamus at < 1 nmol/kg, iv after 2 mins by gamma counting; type: ADME, organism-based; conditions: in vivo; method in brief: as §1
Hippocampus [25] = assay: Drug uptake in Sprague-Dawley rat hippocampus at 0.7 to 0.8 nmol/kg, iv after 40 mins by autoradiography analysis; type: ADME, organism-based; conditions: in vivo; method in brief: as §4

Q: With `O=C(NCCCCCF)Oc1cccc(C2=NCCO2)c1` as the molecule, how does the pIC50 [1] read?
A: 9.09

Q: Which results are given for `O=C(NCCCCC[18F])Oc1cccc(C2=NCCO2)c1`?
A: Drug uptake (Brain [2]): Not Active; Drug metabolism (Plasma [3]): > 95%; metabolised at 0.5 h [4]: < 5%; Drug uptake (Cortex [5]): Active; Drug uptake (Hippocampus [6]): Not Active; SUV (Cortex [7]): 4.55; metabolised at 10 min [8]: 50%; Drug uptake [9]: Active; SUV (Hypothalamus [10]): 1.59; Drug uptake [11]: 94%; Drug uptake [12]: Active; Drug uptake [13]: 24%; Drug uptake (Brain [14]): Not Active; Drug uptake [15]: Not Active; Drug uptake (Cortex [16]): Active; Drug uptake [17]: 91%; Drug uptake [18]: 90%; SUV (Cortex [19]): 3.9; Drug uptake [20]: Not Active; Drug uptake [21]: Not Active; Drug uptake (Cortex [22]): Not Active; Drug metabolism (Plasma [23]): > 50%; SUV (Hypothalamus [24]): 1.74; Drug uptake (Hippocampus [25]): Active
